Experimental data: ChEMBL document CHEMBL1140844, “2-[(3-Methoxyphenylethyl)phenoxy]-based ABCB1 inhibitors: effect of different basic side-chains on their biological properties” (J Med Chem, 2008); call rule not given here

Legend:
[1] = target: T1, ATP-dependent translocase ABCB1 (Homo sapiens, UniProt P08183); test: Inhibition of ABCB1 in human Caco-2 cells assessed as ATPase activation at 100 uM after 2 hrs; type: cell-based; conditions: caco-2, 2 h
In short: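 Caco-2 cells seeded at 2 × 10⁴ cells/well and held overnight at 37 °C, 5% CO2. Exposed to compound in complete medium for 2 h at 37 °C. Cells then lysed and ATP read by luciferase luminescence after 10 min dark adaptation. Tested at 100 µM; a positive response is reported as a percentage.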

[2] = target: T1, ATP-dependent translocase ABCB1; test: Inhibition of ABCB1-mediated [3H]vinblastine transportation in human Caco-2 cells; type: cell-based
In short: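 Caco-2 monolayers grown 21 days (TEER >800 Ω × cm²). 20 nM [3H]vinblastine added to the basolateral side with or without compound (200 nM–400 µM) for 120 min at 37 °C. Appearance on the apical side measured by scintillation counting. IC50 from nonlinear fit. Mean of three experiments, triplicate samples.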

[3] = target: T1, ATP-dependent translocase ABCB1; test: Inhibition of ABCB1 transfected in MDCK cells assessed as increase in calcein-AM accumulation; type: cell-based
ABCG2 = target: T2, ABCG2 (Homo sapiens, UniProt Q9UNQ0); test: Inhibition of ABCG2 in human Caco-2 cells assessed as [3H]mithoxatrone accumulation at 100 uM; type: cell-based; conditions: probe [3H]mithoxatrone
T2 sequence (Q9UNQ0 whole entry): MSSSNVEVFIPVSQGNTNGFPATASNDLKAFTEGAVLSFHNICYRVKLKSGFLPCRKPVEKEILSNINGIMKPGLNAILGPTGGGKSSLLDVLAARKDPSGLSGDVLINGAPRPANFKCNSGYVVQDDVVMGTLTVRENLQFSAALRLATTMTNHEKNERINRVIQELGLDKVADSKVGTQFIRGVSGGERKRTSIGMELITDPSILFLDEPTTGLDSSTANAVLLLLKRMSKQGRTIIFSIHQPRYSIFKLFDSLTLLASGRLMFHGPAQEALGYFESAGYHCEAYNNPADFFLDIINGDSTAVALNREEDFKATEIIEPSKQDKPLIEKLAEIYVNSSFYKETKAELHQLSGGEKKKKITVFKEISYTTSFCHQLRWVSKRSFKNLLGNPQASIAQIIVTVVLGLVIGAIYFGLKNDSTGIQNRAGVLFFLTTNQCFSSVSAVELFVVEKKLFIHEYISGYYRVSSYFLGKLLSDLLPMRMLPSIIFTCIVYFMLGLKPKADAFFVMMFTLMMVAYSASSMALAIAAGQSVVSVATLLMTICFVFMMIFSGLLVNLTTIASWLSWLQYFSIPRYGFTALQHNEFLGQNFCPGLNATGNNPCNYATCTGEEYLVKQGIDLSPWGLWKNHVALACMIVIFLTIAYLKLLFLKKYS
In short: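 Caco-2 monolayers grown 21 days (TEER >800 Ω × cm²). 20 nM [3H]mitoxantrone added basolaterally with or without compound at 100 µM, 120 min at 37 °C. Apical appearance measured by scintillation counting. Result is % inhibition from the radioactivity difference with and without compound.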

[4] = target: T3, 5-hydroxytryptamine receptor 1A (Homo sapiens, UniProt P08908); test: Displacement of [3H]8-OH-DPAT from human cloned 5-HT1A receptor expressed in human HeLa cells; type: cell-based
T3 sequence (P08908 whole entry): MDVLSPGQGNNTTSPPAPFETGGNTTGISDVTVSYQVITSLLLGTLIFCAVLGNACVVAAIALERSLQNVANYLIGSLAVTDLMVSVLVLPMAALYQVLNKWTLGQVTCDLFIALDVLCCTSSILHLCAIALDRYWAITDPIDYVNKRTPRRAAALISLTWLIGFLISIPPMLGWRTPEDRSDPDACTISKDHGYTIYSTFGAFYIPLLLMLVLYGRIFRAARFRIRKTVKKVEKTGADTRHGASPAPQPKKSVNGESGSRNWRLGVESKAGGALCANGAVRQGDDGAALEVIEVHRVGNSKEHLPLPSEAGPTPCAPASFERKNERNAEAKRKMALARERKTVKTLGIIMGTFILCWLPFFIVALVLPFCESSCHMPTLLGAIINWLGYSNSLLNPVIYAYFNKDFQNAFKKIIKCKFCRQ
In short: (§1)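 Compounds at 0.1 nM–10 µM in 50 mM Tris-HCl pH 7.4, 5 mM MgSO4, 120 min at 37 °C. Filtered on PEI-soaked GF/C. Nonspecific binding with 10 µM 8-OH-DPAT. […] Mean of three experiments, triplicate samples.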

D(2) dopamine receptor [5] = target: T4, D(2) dopamine receptor (Homo sapiens, UniProt P14416); test: Displacement of [3H]spiroperidol from human cloned dopaminergic D2 receptor expressed in rat C6 cells; type: cell-based
T4 sequence (P14416 whole entry): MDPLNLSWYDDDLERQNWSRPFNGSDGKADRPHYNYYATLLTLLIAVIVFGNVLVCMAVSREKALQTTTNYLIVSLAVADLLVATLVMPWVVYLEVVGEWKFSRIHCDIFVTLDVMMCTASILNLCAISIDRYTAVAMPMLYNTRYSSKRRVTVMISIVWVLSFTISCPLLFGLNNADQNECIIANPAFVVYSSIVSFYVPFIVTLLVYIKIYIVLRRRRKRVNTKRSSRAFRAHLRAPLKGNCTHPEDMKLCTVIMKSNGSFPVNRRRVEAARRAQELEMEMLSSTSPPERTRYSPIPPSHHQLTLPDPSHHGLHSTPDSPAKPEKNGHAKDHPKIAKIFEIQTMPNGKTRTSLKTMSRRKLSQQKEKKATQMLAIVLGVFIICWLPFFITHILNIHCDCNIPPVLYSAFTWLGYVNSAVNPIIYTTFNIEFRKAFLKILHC

[6] = target: T5, 5-hydroxytryptamine receptor 1A (Homo sapiens) (UniProt P08908); test: Displacement of [3H]8-OH-DPAT from human cloned 5-HT1A receptor expressed in human HeLa cells at 10 uM; type: cell-based; in short: as §1
T5 sequence (whole entry): T3 sequence (P08908 whole entry)

D(2) dopamine receptor [7] = target: T4, D(2) dopamine receptor; test: Displacement of [3H]spiroperidol from human cloned dopaminergic D2 receptor expressed in rat C6 cells at 10 uM; type: cell-based
In short: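 Buffer was 50 mM Tris, 10 mM MgCl2, 1 mM EDTA, pH 7.4. Incubated 60 min at 27 °C, then filtered on PEI-soaked GF/C. Nonspecific binding with 10 µM haloperidol.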

Caco-2 = test: Ratio of apparent permeability from basolateral to apical over apical to basolateral side of human Caco-2 cells after 120 mins by UV-visible spectroscopy; conditions: caco-2, 2 h
[8] = target: T1, ATP-dependent translocase ABCB1; test: Inhibition of ABCB1
[9] = target: T6, Broad substrate specificity ATP-binding cassette transporter ABCG2 (Homo sapiens, UniProt Q9UNQ0); test: Inhibition of ABCG2
T6 sequence (Q9UNQ0 whole entry): T2 sequence (Q9UNQ0 whole entry)

T1 sequence (P08183 whole entry): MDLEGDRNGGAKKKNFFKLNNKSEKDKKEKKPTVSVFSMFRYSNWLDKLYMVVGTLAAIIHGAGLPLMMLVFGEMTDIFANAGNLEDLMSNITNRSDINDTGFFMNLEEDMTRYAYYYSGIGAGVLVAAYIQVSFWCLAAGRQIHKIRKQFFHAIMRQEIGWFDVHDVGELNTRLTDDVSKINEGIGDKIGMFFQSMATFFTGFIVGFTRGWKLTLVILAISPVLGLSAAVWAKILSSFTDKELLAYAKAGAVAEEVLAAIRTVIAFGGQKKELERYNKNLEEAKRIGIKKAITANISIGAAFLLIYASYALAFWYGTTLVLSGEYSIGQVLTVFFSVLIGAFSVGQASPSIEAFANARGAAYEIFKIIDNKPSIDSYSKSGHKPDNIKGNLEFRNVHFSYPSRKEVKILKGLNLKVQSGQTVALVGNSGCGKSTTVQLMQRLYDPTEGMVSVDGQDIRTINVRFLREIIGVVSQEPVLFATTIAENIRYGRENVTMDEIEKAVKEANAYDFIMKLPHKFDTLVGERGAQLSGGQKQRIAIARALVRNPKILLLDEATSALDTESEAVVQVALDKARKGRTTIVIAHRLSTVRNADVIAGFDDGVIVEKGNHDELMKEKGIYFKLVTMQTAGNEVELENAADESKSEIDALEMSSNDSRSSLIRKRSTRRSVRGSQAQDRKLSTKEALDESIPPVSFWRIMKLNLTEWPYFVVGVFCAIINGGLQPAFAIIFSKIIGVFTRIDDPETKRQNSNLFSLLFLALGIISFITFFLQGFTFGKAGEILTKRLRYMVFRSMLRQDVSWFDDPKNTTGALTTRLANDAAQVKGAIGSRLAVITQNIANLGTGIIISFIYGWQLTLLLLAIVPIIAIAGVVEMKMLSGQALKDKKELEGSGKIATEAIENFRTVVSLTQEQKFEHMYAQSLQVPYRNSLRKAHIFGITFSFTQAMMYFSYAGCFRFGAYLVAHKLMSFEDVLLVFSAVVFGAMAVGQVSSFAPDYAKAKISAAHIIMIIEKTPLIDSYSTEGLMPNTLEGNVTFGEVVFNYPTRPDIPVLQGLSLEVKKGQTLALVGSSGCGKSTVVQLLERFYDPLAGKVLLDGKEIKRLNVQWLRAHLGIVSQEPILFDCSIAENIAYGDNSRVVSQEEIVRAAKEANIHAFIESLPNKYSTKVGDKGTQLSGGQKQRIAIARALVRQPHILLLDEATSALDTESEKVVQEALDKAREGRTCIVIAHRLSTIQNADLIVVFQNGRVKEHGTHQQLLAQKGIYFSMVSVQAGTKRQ

Row | IC50 [8] | IC50 [9] | Structure (SMILES) | Activity [1] | IC50 [2] | IC50 [3] | inhibition at 100 µM (ABCG2) | Ki [4] | Ki (D(2) dopamine receptor [5]) | inhibition [6] | inhibition (D(2) dopamine receptor [7]) | Ratio (Caco-2)
1 | – | – | COc1cccc(CCc2ccccc2OCCCCN2CCN(c3cccc(C(F)(F)F)c3)CC2)c1 | Not Active | 750 nM | 1790 nM | 24% | > 5000 nM | > 1000 nM | 36% | 27% | 4.4
2 | – | – | COc1cccc(CCc2ccccc2OCCCCN2CCN(c3ncccn3)CC2)c1 | Not Active | 200 nM | 1170 nM | 16% | 558 nM | 854 nM | – | – | 8.2
3 | 650 nM | 150000 nM | COc1cccc(CCc2ccccc2OCc2ccc(OC)c(OC)c2)c1 | – | – | – | – | – | – | – | – | –
4 | 180 nM | 500 nM | COc1cccc(CCc2ccccc2NCc2ccc(OC)c(OC)c2)c1 | – | – | – | – | – | – | – | – | –
